# Shown is part of a subset that was picked to be rich in hits.
# S1P4 antagonist = antagonists of human S1P4 receptor; S1P4-expressing cells, antagonist mode, reporter read-out; inhibition, % at 4.98 µM; 220,000 tested, 0.26% active; AID 1510; in the data active means inhibition above about 29%
# Mdm2 ligase inh = blocks human Mdm2 ubiquitin ligase activity. Q00987. cell-based MDM2 ubiquitination luciferase reporter, 2 h; 0 = plate control, 100 = twice control, blank-subtracted. signal enhancement, % at 5 µM. 210,000 tested, 0.11% active. AID 1230;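 active means signal enhancement of 30% or more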;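 further: luminescence tracks abundance of the self-degrading MDM2-luciferase fusion protein; higher signal means inhibition of MDM2 E3 ligase activity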
#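 Assay system: stable mammalian line carrying autodegrading MDM2–luciferase fusion reporter; amount: 2000 cells seeded into each well; buffer or medium: DMEM; benchmarks: plate control and blank wells; signal: luciferase luminescence; timing: 2 h compound exposure at 37 °C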
# S1P3 antagonist = blocks the human S1P3 receptor; 170,000 tested, 0.27% active; AID 485; inhibition, % at 4.98 µM; Q99500; CHO S1P3 NFAT-BLA reporter, FRET fluorescence, antagonist mode;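 active means inhibition above the plate cutoff, the mean inhibition of test wells on that plate plus 3 SD, cut at about 28% in these data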;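 further: cells challenged with S1P at its EC80 of 0.8 µM; blue over green emission ratio from cleaved BLA substrate after 4 h stimulation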
# Target sequence (Q99500 whole entry, looked up): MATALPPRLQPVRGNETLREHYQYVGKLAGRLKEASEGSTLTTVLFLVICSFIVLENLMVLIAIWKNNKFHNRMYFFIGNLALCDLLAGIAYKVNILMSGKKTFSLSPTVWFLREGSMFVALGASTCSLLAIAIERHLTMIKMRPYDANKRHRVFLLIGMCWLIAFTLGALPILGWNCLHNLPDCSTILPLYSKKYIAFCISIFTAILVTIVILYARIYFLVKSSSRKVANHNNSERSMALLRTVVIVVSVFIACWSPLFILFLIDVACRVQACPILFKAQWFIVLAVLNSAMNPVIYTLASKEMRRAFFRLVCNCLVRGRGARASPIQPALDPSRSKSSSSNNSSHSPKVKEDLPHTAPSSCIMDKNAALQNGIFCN
# S1P4 agonist = agonists of human S1P4 receptor; activation, % at 4.98 µM; 220,000 tested, 0.35% active; O95977; S1P4-expressing cell line, agonist reporter assay; in the data active means activation above about 11%
# L major viab = Leishmania major promastigote growth inhibition; Leishmania major promastigotes, resazurin fluorescence viability; inhibition, % at 10 µM; 200,000 tested, 9% active; in the data active means inhibition above about 50%;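 further: promastigotes grown with compound for 44 hours at 28 °C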
# Numbers stand for hits; 0 = inactive; - = no result given.
SMILES,S1P4 antagonist,Mdm2 ligase inh,S1P3 antagonist,S1P4 agonist,L major viab
Cc1cc(C)c2cc(CN(CCN(C)C)C(=O)Nc3ccccc3Cl)c(=O)[nH]c2c1,0,0,0,0,58.3
NC(=O)CN1CCCN(S(=O)(=O)c2ccc(Br)cc2)CC1,0,0,0,0,0
Cc1ccccc1N1CCN(Cc2c[nH]c3ccccc23)CC1,0,0,-,0,71.5
COc1ccccc1N1CCN(C(CNS(=O)(=O)c2ccccc2)c2cccnc2)CC1 (stereo not given),0,0,-,0,93
CC(SCCc1ccccn1)C(=O)O (stereo not given),0,0,0,0,0
CC(=O)NC1CC2CCC(C1)N2Cc1ccc(C)cc1 (stereo not given),0,0,0,0,90
O=C(Nc1cccc(NC(=O)c2ccc(-c3cccc(Br)c3)o2)c1)c1ccco1,0,0,0,0,59.8
Cc1nn(Cc2ccccc2)c2sc(C(=O)N3CCN(Cc4ccc5c(c4)OCO5)CC3)cc12,0,0,0,0,75
CN1CCN(c2ccc(S(=O)(=O)N3CCCCC3)cc2NC(=O)c2ccc(F)cc2F)CC1,0,0,0,0,0
O=c1c2cc3c(cc2[nH]c(=S)n1Cc1ccco1)OCO3,0,0,-,0,0
Cc1nc(C)n(C(C)CC(=O)O)n1 (stereo not given),0,0,-,0,0
COc1ccccc1C1C(C#N)=C(N)N(c2cccnc2)C2=C1C(=O)CC(C)(C)C2 (stereo not given),0,0,-,0,0
CCOCCCNC(=S)Nc1ccc2nc(N3CCCC3)cc(C)c2c1,0,0,0,0,99.6
C=CCOC(=O)C1=C(C)NC(C)=C(C(=O)OCC=C)C1/C=C/c1ccccc1,0,0,-,0,100.1
C#Cc1cccc(NC(=O)c2ccc(Cl)cc2Cl)c1,0,0,0,0,-
CCCN1C(=O)/C(=C/c2nc3ccccc3c(=O)[nH]2)c2cc(C)ccc21,0,0,0,0,-
Cc1ccccc1C(=O)/C=C1\NC(=O)CS1,0,0,0,0,0
COCC(C)n1c(C)cc(C(=O)COC(=O)c2ccc(N3CCCC3=O)cc2)c1C (stereo not given),0,0,0,0,69
CC(C)CC(=O)Nc1ccc(C(=O)CN2CCC(C)CC2)cc1,0,0,0,0,0
O=C(Cn1cc2c(n1)CCCCC2)NC1CCCCCC1,0,0,0,0,0
COC(=O)c1cc(OC)c(OC)cc1NC(=S)N1CCN(C/C=C/c2ccccc2)CC1,0,0,0,0,99.4
COc1ccccc1N1CCN(CCCCCCOc2ccc(F)cc2)CC1,0,0,0,0,0
Cc1ccc(S(=O)(=O)c2c(C)nn(C(C)(C)C)c2OC(=O)C2CCCC2)cc1,0,0,0,0,0
COc1cc(Nc2nc(SCC#N)nc3ccccc23)cc(OC)c1OC,0,0,-,0,53.4
CCN(CC)CCCN(Cc1cc2cc3c(cc2[nH]c1=O)OCO3)C(=S)Nc1ccccc1,0,0,0,0,0
SMILES,S1P4 antagonist,Mdm2 ligase inh,S1P3 antagonist,S1P4 agonist,L major viab
CCNC(=S)N=Nc1c(O)n(Cc2ccc(Cl)cc2)c2ccccc12,0,0,0,0,0
Cc1c(NC(=O)COC(=O)c2ccc(F)c(S(=O)(=O)N3CCOCC3)c2)c(=O)n(-c2ccccc2)n1C,0,0,0,0,0
Cc1cccc2cc(CN(Cc3nnnn3C3CCCCC3)C3CCCC3)c3nnnn3c12,0,0,-,0,50.2
COc1ccc(-n2nc([N+](=O)[O-])c(=NCc3cccnc3)n2O)cc1,0,0,0,0,82
CN(Cc1ccccc1)c1nc2c(c(=O)[nH]c(=O)n2C)n1Cc1ccccc1Cl,0,0,0,0,70.4
CC(=O)N1c2ccc3ccccc3c2C2C=CCC2C1c1ccc(Br)cc1 (stereo not given),0,0,0,0,97.3
COc1ccc(Cc2nc3ccccc3n2CC(=O)N/N=C/c2ccccc2)cc1OC,0,0,0,0,0
CCCC1=NN(C(=O)Cc2ccc(OC)cc2)C(O)(C(F)(F)F)C1 (stereo not given),0,0,0,0,0
O=C(Nc1nc2ccccc2s1)c1ccccc1,0,0,0,0,0
O=C(/C=C/c1ccc(Cl)cc1Cl)N(Cc1ccc(Cl)cc1)C1CCS(=O)(=O)C1 (stereo not given),0,0,0,0,87.8
CCCCNCCOCCOc1ccc(C)cc1[N+](=O)[O-],0,0,-,0,91
c1ccc(-c2csc(Nc3cccnc3)n2)nc1,0,0,0,0,58

# Screening results from PubChem BioAssay.
